Data reported in ChEMBL document CHEMBL1143019, “Hybrid molecules of estrone: new compounds with potential antibacterial, antifungal, and antiproliferative activities” (2007).
Values after ≈ are worked out from the molar mass of the structure shown.

Assays:
Mycobacterium avium [1] = experiment: Antimicrobial activity against Mycobacterium avium My 330/88 after 21 days; type: functional; settings: 504 h
HeLa = experiment: Cytotoxicity against human HeLa cells after 72 hrs; type: functional; settings: for CC50: Homo sapiens, HeLa, 72 h
Outline: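 About 10,000 cells per well in RPMI 1640 were preincubated 48 h without compound. The 10 test concentrations were then applied onto the monolayers and incubated 72 h at 37 °C in humidified 5% CO₂. Monolayers fixed with glutaraldehyde, stained with 0.05% methylene blue, and eluted with 0.33 N HCl; optical density measured at 630 nm.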

Mycobacterium kansasii [2] = experiment: Antimicrobial activity against Mycobacterium kansasii My 6509/96 after 7 days; type: functional; settings: 168 h
Outline: (§1)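 Run in Šula semisynthetic liquid medium containing bovine serum. Compounds added as DMSO solutions at final concentrations of […]. Each strain was also inoculated onto Löwenstein–Jensen medium to control inoculum sterility and growth.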

Mycobacterium kansasii [3] = experiment: Antimicrobial activity against Mycobacterium kansasii My 6509/96 after 14 days; type: functional; settings: 336 h; outline: as §1
[4] = tested on: Mycobacterium tuberculosis; experiment: Antimicrobial activity against Mycobacterium tuberculosis My 331/88 after 21 days; type: functional; settings: 504 h
Mycobacterium kansasii [5] = experiment: Antimicrobial activity against Mycobacterium kansasii My 235/80 after 7 days; type: functional; settings: 168 h; outline: as §1
Mycobacterium avium [6] = experiment: Antimicrobial activity against Mycobacterium avium My 330/88 after 14 days; type: functional; settings: 336 h
Mycobacterium kansasii [7] = experiment: Antimicrobial activity against Mycobacterium kansasii My 235/80 after 14 days; type: functional; settings: 336 h; outline: as §1
Mycobacterium kansasii [8] = experiment: Antimicrobial activity against Mycobacterium kansasii My 6509/96 after 21 days; type: functional; settings: 504 h; outline: as §1
[9] = tested on: Mycobacterium tuberculosis; experiment: Antimicrobial activity against Mycobacterium tuberculosis My 331/88 after 14 days; type: functional; settings: 336 h
K562 = experiment: Antiproliferative activity against human K562 cells after 72 hrs; type: functional; settings: K562, 72 h
Outline: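 About 10,000 suspension cells per well in RPMI 1640 with 10% heat-inactivated FBS and penicillin/streptomycin, without HEPES. Exposed to 10 concentrations for 72 h at 37 °C in humidified 5% CO₂. Wells diluted 1:50 in CASYTON and counted electronically, each result the mean of three successive counts. GI50 is where the concentration–response curve crosses 50% of control cell count.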

Mycobacterium kansasii [10] = experiment: Antimicrobial activity against Mycobacterium kansasii My 235/80 after 21 days; type: functional; settings: 504 h; outline: as §1
L929 = experiment: Antiproliferative activity against mouse L929 cells after 72 hrs; type: functional; settings: L929, 72 h
Outline: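 About 10,000 adherent cells per well in RPMI 1640 with 10% heat-inactivated FBS and penicillin/streptomycin, without HEPES. Exposed to 10 concentrations for 72 h at 37 °C in humidified 5% CO₂. Monolayers fixed with glutaraldehyde, stained 15 min with 0.05% methylene blue, and eluted with 0.33 N HCl; OD read at 630 nm. GI50 derived from dose–response curves relative to control.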

Candida albicans [11] = experiment: Antifungal activity against Candida albicans ATCC 44859 after 48 hrs; type: functional; settings: ATCC 44859, 48 h
Outline: (§2)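 Modified NCCLS M27-A broth microdilution with clinical isolates subcultured on Sabouraud dextrose agar. Suspensions diluted 1:50 in RPMI 1640 to give a final inoculum of 0.5–2.5×10³ CFU/mL for yeasts or 0.5–5×10⁴ CFU/mL for molds. The RPMI had L-glutamine, no bicarbonate, and 0.165 M MOPS to pH 7.0. Twofold dilutions from 250 to 0.49. Plates held at 35 °C, humid, without agitation. MIC is the lowest concentration giving ≥80% inhibition versus drug-free control, read at 24 and 48 h.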

Trichophyton benhamiae [12] = experiment: Antifungal activity against Trichophyton mentagrophytes 445 after 120 hrs; type: functional, Arthroderma benhamiae
Outline: (§3)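 Same modified M27-A microdilution with the mold inoculum of 0.5–5×10⁴ CFU/mL. Medium was RPMI 1640 with L-glutamine, no bicarbonate, and 0.165 M MOPS at pH 7.0. Twofold dilutions from 250 to 0.49. Incubated at 35 °C in a humid atmosphere.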

Candida albicans [13] = experiment: Antifungal activity against Candida albicans ATCC 44859 after 24 hrs; type: functional; settings: ATCC 44859, 24 h; outline: as §2
Trichosporon beigelii [14] = experiment: Antifungal activity against Trichosporon beigelii 1188 after 24 hrs; type: functional; outline: as §2
Lichtheimia corymbifera [15] = experiment: Antifungal activity against Absidia corymbifera 272 after 24 hrs; type: functional; outline: as §2
Pichia kudriavzevii [16] = experiment: Antifungal activity against Candida krusei E28 after 24 hrs; type: functional; outline: as §2
Candida tropicalis [17] = experiment: Antifungal activity against Candida tropicalis 156 after 48 hrs; type: functional; outline: as §2
Candida tropicalis [18] = experiment: Antifungal activity against Candida tropicalis 156 after 24 hrs; type: functional; outline: as §2
Aspergillus fumigatus [19] = experiment: Antifungal activity against Aspergillus fumigatus 231 after 48 hrs; type: functional; outline: as §2
Lichtheimia corymbifera [20] = experiment: Antifungal activity against Absidia corymbifera 272 after 48 hrs; type: functional; outline: as §2
Trichosporon beigelii [21] = experiment: Antifungal activity against Trichosporon beigelii 1188 after 48 hrs; type: functional; outline: as §2
Nakaseomyces glabratus [22] = experiment: Antifungal activity against Candida glabrata 20/I after 24 hrs; type: functional; outline: as §2
Trichophyton benhamiae [23] = experiment: Antifungal activity against Trichophyton mentagrophytes 445 after 72 hrs; type: functional, Arthroderma benhamiae; outline: as §3
Pichia kudriavzevii [24] = experiment: Antifungal activity against Candida krusei E28 after 48 hrs; type: functional; outline: as §2
Aspergillus fumigatus [25] = experiment: Antifungal activity against Aspergillus fumigatus 231 after 24 hrs; type: functional; outline: as §2
Nakaseomyces glabratus [26] = experiment: Antifungal activity against Candida glabrata 20/I after 48 hrs; type: functional; outline: as §2

| Compound | CC10 (HeLa) | CC50 (HeLa) | MIC (Mycobacterium kansasii [7]) | GI50 (K562) | GI50 (L929) | MIC (Candida albicans [11]) | MIC (Trichophyton benhamiae [12]) | MIC (Candida albicans [13]) | MIC (Trichosporon beigelii [14]) | MIC (Lichtheimia corymbifera [15]) | MIC (Pichia kudriavzevii [16]) | MIC (Candida tropicalis [17]) | MIC (Candida tropicalis [18]) | MIC (Aspergillus fumigatus [19]) | MIC (Lichtheimia corymbifera [20]) | MIC (Trichosporon beigelii [21]) | MIC (Nakaseomyces glabratus [22]) | MIC (Pichia kudriavzevii [24]) | MIC (Aspergillus fumigatus [25]) | MIC (Nakaseomyces glabratus [26]) | also measured |
| --- | --- | --- | --- | --- | --- | --- | --- | --- | --- | --- | --- | --- | --- | --- | --- | --- | --- | --- | --- | --- | --- |
| Sc1nnnn1-c1ccccc1 | 40 µg/mL (≈ 224 µM) | > 50 µg/mL | > 500 µM | > 50 µg/mL | > 50 µg/mL | – | – | – | – | – | – | – | – | – | – | – | – | – | – | – | MIC (Mycobacterium avium [1]): > 500 µM; MIC (Mycobacterium kansasii [2]): > 500 µM; MIC (Mycobacterium kansasii [3]): > 500 µM; MIC [4]: > 500 µM; MIC (Mycobacterium kansasii [5]): > 500 µM; MIC (Mycobacterium avium [6]): > 500 µM; MIC (Mycobacterium kansasii [8]): > 500 µM; MIC [9]: > 500 µM; MIC (Mycobacterium kansasii [10]): > 500 µM |
| C[C@]12CC[C@@H]3c4ccc(OCCCCCCCSc5nnnn5-c5ccc(Cl)c(Cl)c5)cc4CC[C@H]3[C@@H]1CCC2=O | 50 µg/mL (≈ 81.5 µM) | > 50 µg/mL | > 500 µM | > 50 µg/mL | > 50 µg/mL | > 250 µM | > 250 µM | > 250 µM | > 250 µM | > 250 µM | > 250 µM | > 250 µM | > 250 µM | > 250 µM | > 250 µM | > 250 µM | > 250 µM | > 250 µM | 250 µM (≈ 153 µg/mL) | > 250 µM | MIC [4]: > 500 µM; MIC (Mycobacterium kansasii [8]): > 500 µM; MIC (Trichophyton benhamiae [23]): > 250 µM; MIC (Mycobacterium kansasii [10]): > 500 µM |
| Clc1ccc(-n2nnnc2SCc2ccccc2)cc1 | 5 µg/mL (≈ 16.5 µM) | 50 µg/mL (≈ 165 µM) | 32 µM (≈ 9.69 µg/mL) | > 50 µg/mL | 16.7 µg/mL (≈ 55.2 µM) | > 250 µM | 62.5 µM (≈ 18.9 µg/mL) | > 250 µM | > 250 µM | > 250 µM | > 250 µM | > 250 µM | > 250 µM | 62.5 µM (≈ 18.9 µg/mL) | > 250 µM | > 250 µM | > 250 µM | > 250 µM | 62.5 µM (≈ 18.9 µg/mL) | > 250 µM | MIC (Mycobacterium kansasii [2]): 16 µM (≈ 4.84 µg/mL); MIC (Mycobacterium kansasii [3]): 16 µM (≈ 4.84 µg/mL); MIC (Mycobacterium kansasii [5]): 16 µM (≈ 4.84 µg/mL); MIC (Mycobacterium avium [6]): 62.5 µM (≈ 18.9 µg/mL); MIC [9]: 16 µM (≈ 4.84 µg/mL); MIC (Trichophyton benhamiae [23]): 31.3 µM (≈ 9.48 µg/mL) |
| C[C@@H]1[C@H](O)[C@@H](C)/C=C/C=C/C=C/C=C/C=C/C=C/C=C/[C@H](O[C@@H]2O[C@H](C)[C@@H](O)[C@H](N)[C@@H]2O)C[C@@H]2O[C@](O)(C[C@@H](O)C[C@@H](O)[C@H](O)CC[C@@H](O)C[C@@H](O)CC(=O)O[C@H]1C)C[C@H](O)[C@H]2C(=O)O [AMPHOTERICIN B] | – | – | – | – | – | 0.07 µM (≈ 0.0647 µg/mL) | – | 0.02 µM (≈ 0.0185 µg/mL) | 1.08 µM (≈ 0.998 µg/mL) | 1.08 µM (≈ 0.998 µg/mL) | 0.14 µM (≈ 0.129 µg/mL) | 0.07 µM (≈ 0.0647 µg/mL) | 0.07 µM (≈ 0.0647 µg/mL) | 0.27 µM (≈ 0.25 µg/mL) | 2.16 µM (≈ 2 µg/mL) | 2.16 µM (≈ 2 µg/mL) | 0.04 µM (≈ 0.037 µg/mL) | 0.14 µM (≈ 0.129 µg/mL) | 0.27 µM (≈ 0.25 µg/mL) | 0.14 µM (≈ 0.129 µg/mL) | – |
| C[C@]12CC[C@@H]3c4ccc(OCCCCCCCSc5nnnn5-c5ccc(Cl)cc5)cc4CC[C@H]3[C@@H]1CCC2=O | 50 µg/mL (≈ 86.3 µM) | > 50 µg/mL | – | > 50 µg/mL | > 50 µg/mL | > 250 µM | > 250 µM | > 250 µM | > 250 µM | > 250 µM | > 250 µM | > 250 µM | > 250 µM | > 250 µM | > 250 µM | > 250 µM | > 250 µM | > 250 µM | 250 µM (≈ 145 µg/mL) | > 250 µM | MIC (Trichophyton benhamiae [23]): > 250 µM |
| Cc1ccc(-n2nnnc2SCCCCCCCOc2ccc3c(c2)CC[C@@H]2[C@@H]3CC[C@]3(C)C(=O)CC[C@@H]23)cc1 | 28.7 µg/mL (≈ 51.4 µM) | > 50 µg/mL | > 500 µM | > 50 µg/mL | > 50 µg/mL | > 250 µM | > 250 µM | > 250 µM | > 250 µM | > 250 µM | > 250 µM | > 250 µM | > 250 µM | > 250 µM | > 250 µM | > 250 µM | > 250 µM | > 250 µM | 250 µM (≈ 140 µg/mL) | > 250 µM | MIC [4]: > 500 µM; MIC (Mycobacterium avium [6]): > 500 µM; MIC [9]: 500 µM (≈ 279 µg/mL); MIC (Trichophyton benhamiae [23]): > 250 µM; MIC (Mycobacterium kansasii [10]): > 500 µM |
| OC(Cn1cncn1)(Cn1cncn1)c1ccc(F)cc1F [FLUCONAZOLE] | – | – | – | – | – | 1.6 µM (≈ 0.49 µg/mL) | 52.2 µM (≈ 16 µg/mL) | 0.8 µM (≈ 0.245 µg/mL) | 3.3 µM (≈ 1.01 µg/mL) | > 250 µM | 52.2 µM (≈ 16 µg/mL) | > 250 µM | 1.6 µM (≈ 0.49 µg/mL) | > 250 µM | > 250 µM | 6.5 µM (≈ 1.99 µg/mL) | 13.1 µM (≈ 4.01 µg/mL) | 104 µM (≈ 32 µg/mL) | > 250 µM | 52.2 µM (≈ 16 µg/mL) | – |
